Source: ChEMBL document CHEMBL2046406 (J Med Chem, 2012)
Active and inactive are the calls of the source. No cut-off for these calls is given here.

Experiments:
Mu-type opioid receptor [1] = target: T1, Mu-type opioid receptor (Homo sapiens, UniProt P35372); test: biochemical; format: cell-based, CHO
[2] = target: T2, Kappa-type opioid receptor (Homo sapiens, UniProt P41145); test: biochemical; format: cell-based, CHO
[3] = target: T3, Delta-type opioid receptor (Homo sapiens, UniProt P41143); test: Displacement of [3H]-naltrindole from human delta opioid receptor expressed in CHO cells at 10 uM after 3 hrs by scintillation counting; format: cell-based
Homo sapiens [4] = organism: Homo sapiens; test: Selectivity index, ratio of inhibition of human mu opioid receptor to inhibition of human kappa opioid receptor
Homo sapiens [5] = organism: Homo sapiens; test: Selectivity index, ratio of inhibition of human delta opioid receptor to inhibition of human kappa opioid receptor
[6] = target: T2, Kappa-type opioid receptor; test: Agonist activity at human kappa opioid receptor expressed in CHO cells assessed as stimulation of […]GTPgammaS binding after 60 mins by scintillation counting; format: functional, cell-based
[7] = target: T2, Kappa-type opioid receptor; test: Agonist activity at human kappa opioid receptor expressed in CHO cells assessed as stimulation of […]GTPgammaS binding after 60 mins by scintillation counting relative to control; format: functional, cell-based
Method in brief: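 Membranes from CHO cells stably expressing human KOR (15 μg protein per tube) or MOR (7.5 μg protein per tube). Nonspecific binding with 10 μM GTPγS. Filtration, then scintillation counting. Triplicate, at least three experiments.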

[8] = target: T2, Kappa-type opioid receptor; test: Antagonist activity at human kappa opioid receptor expressed in CHO cells assessed as inhibition of U50488-induced […]GTPgammaS binding after 60 mins by scintillation counting; format: functional, cell-based
Method in brief: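 κ antagonism: hKOR-CHO membranes incubated with compound plus 100 nM U50,488.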

[9] = target: T2, Kappa-type opioid receptor; test: Displacement of [3H]-U69,593 from human kappa opioid receptor expressed in CHO cells at 10 uM after 60 mins by scintillation counting; format: cell-based
Homo sapiens [10] = organism: Homo sapiens; test: Selectivity index, ratio of inhibition of human delta opioid receptor to inhibition of human mu opioid receptor
Homo sapiens [11] = organism: Homo sapiens; test: Selectivity index, ratio of inhibition of human kappa opioid receptor to inhibition of human mu opioid receptor
[12] = target: T3, Delta-type opioid receptor; test: Displacement of [3H]-naltrindole from human delta opioid receptor expressed in CHO cells after 3 hrs by scintillation counting; format: cell-based
Method in brief: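 CHO membranes expressing human KOR or DOR incubated with radioligand and 12 compound concentrations in 1 mL 50 mM Tris-HCl, pH 7.5, at 25 °C. […] Nonspecific binding with 10 μM naloxone. Three experiments in triplicate.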

Mu-type opioid receptor [13] = target: T1, Mu-type opioid receptor; test: Agonist activity at human mu opioid receptor expressed in CHO cells assessed as stimulation of […]GTPgammaS binding after 60 mins by scintillation counting; format: functional, cell-based
Mu-type opioid receptor [14] = target: T1, Mu-type opioid receptor; test: Agonist activity at human mu opioid receptor expressed in CHO cells assessed as stimulation of […]GTPgammaS binding after 60 mins by scintillation counting relative to control; format: functional, cell-based
Mu-type opioid receptor [15] = target: T1, Mu-type opioid receptor; test: Antagonist activity at human mu opioid receptor expressed in CHO cells assessed as inhibition of DAMGO-induced […]GTPgammaS binding after 60 mins by scintillation counting; format: functional, cell-based
Mu-type opioid receptor [16] = target: T1, Mu-type opioid receptor; test: Antagonist activity at human mu opioid receptor expressed in CHO cells assessed as inhibition of DAMGO-induced […]GTPgammaS binding after 60 mins by scintillation counting relative to control; format: functional, cell-based
[17] = Displacement of [3H]-naltrindole from human delta opioid receptor expressed in CHO cells after 3 hrs by scintillation counting

T1 sequence (P35372 whole entry): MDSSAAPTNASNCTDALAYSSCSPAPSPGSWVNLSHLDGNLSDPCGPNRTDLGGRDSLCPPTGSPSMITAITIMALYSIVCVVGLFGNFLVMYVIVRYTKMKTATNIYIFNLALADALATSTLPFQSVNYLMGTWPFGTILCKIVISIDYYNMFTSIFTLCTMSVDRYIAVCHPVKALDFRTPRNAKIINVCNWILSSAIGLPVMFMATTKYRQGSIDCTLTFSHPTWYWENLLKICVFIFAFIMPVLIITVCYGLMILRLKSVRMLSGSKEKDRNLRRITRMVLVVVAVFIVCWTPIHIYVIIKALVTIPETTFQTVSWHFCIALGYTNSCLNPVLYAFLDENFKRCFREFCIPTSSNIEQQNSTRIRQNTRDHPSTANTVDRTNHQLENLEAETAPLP
T2 sequence (P41145 whole entry): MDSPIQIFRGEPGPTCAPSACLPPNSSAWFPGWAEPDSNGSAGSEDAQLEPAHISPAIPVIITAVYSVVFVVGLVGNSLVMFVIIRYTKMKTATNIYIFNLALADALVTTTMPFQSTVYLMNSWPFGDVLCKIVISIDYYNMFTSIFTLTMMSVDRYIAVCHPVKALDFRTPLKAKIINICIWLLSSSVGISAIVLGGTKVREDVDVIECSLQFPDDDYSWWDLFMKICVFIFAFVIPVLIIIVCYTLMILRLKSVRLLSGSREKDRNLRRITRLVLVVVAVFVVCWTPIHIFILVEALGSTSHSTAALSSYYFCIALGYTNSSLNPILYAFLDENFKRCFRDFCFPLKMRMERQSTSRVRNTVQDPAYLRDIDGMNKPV
T3 sequence (P41143 whole entry): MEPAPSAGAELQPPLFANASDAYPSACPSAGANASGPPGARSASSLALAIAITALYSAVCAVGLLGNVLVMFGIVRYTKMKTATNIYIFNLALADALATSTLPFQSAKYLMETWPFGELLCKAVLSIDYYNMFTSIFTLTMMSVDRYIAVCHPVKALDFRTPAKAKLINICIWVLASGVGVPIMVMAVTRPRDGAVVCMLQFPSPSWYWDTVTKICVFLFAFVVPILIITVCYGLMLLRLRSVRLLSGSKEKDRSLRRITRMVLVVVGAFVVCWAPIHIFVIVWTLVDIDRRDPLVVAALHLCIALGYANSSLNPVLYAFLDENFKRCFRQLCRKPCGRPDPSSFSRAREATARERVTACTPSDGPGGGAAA

Structure (SMILES)	Ki (Mu-type opioid receptor [1]) [nM]	Ki [2] [nM]	inhibition [3] [%]	Selectivity ratio (Homo sapiens [4])	Selectivity ratio (Homo sapiens [5])	other results
Oc1cccc(CNc2ccc3c(c2)C[C@@H]2[C@@H]4CCCC[C@]34CCN2CC2CC2)c1	150	0.99	46	150	> 10000	EC50 [6]: 27 nM; Emax [7]: 160%; Activity [8]: inactive
Nc1ccc2c(c1)[C@@]13CCCC[C@H]1[C@@H](C2)N(CC1CCC1)CC3	–	–	–	2	100	–
Nc1ccc2c(c1)[C@@]13CCCC[C@H]1[C@@H](C2)N(CC1CC1)CC3	–	–	–	7	830	–
COc1ccc(CNc2ccc3c4c2O[C@H]2[C@@H](O)C=C[C@H]5[C@@H](C3)N(C)CC[C@@]452)cc1	60	–	12	–	–	inhibition [9]: 54%; Selectivity ratio (Homo sapiens [10]): > 160; Selectivity ratio (Homo sapiens [11]): > 160
Oc1ccccc1CNc1ccc2c(c1)[C@@]13CCCC[C@H]1[C@@H](C2)N(CC1CC1)CC3	1.9	0.26	–	10	150	Ki [12]: 30 nM; EC50 (Mu-type opioid receptor [13]): 8.8 nM; Emax (Mu-type opioid receptor [14]): 44%; IC50 (Mu-type opioid receptor [15]; read-out: IC50): 160 nM; Imax (Mu-type opioid receptor [16]): 47%; EC50 [6]: 2.3 nM; Emax [7]: 110%; Activity [8]: inactive
CN1CC[C@]23c4c5ccc(NCc6cccc(O)c6)c4O[C@H]2[C@@H](O)C=C[C@H]3[C@H]1C5	7	910	31	–	–	EC50 (Mu-type opioid receptor [13]): 550 nM; IC50 (Mu-type opioid receptor [15]; cho): Not Active
CN1CC[C@]23CCCC[C@H]2[C@H]1Cc1ccc(N)cc13	7.9	110	–	–	–	Selectivity ratio (Homo sapiens [10]): 14; Selectivity ratio (Homo sapiens [11]): 190; Ki [17]: 1500 nM
